# ChEMBL document CHEMBL3616436, “Synthesis, cytotoxicity and antimicrobial activity of thiourea derivatives incorporating 3-(trifluoromethyl)phenyl moiety” (Eur J Med Chem, 2015)
# Active and inactive are the calls of the source. The rule behind the calls is not given here.
# Assays:
# [1] = Cytotoxicity against human MT4 cells; format: cell-based
# [2] = system: Vesicular stomatitis virus; assay: Antiviral activity against Vesicular stomatitis virus ATCC VR 1540 infected in African green monkey Vero 76 cells assessed as reduction of virus-plaque formation after 2 days by crystal violet staining; format: functional, organism-based; settings: ATCC VR 1540, Vero, 48 h
# [3] = system: Human immunodeficiency virus 1; assay: Antiviral activity against HIV1 3B infected in human MT4 cells assessed as protection against virus-induced cytopathogenicity by MTT assay; format: functional, organism-based; settings: Human immunodeficiency virus 1, 3B
# [4] = Cytotoxicity against bovine MDBK cells assessed as cell viability after 48 to 96 hrs by MTT assay; format: cell-based, Bos taurus; settings: cattle
# [5] = Antiviral activity against Bovine viral diarrhea virus 1-NADL ATCC VR-534 infected in MDBK cells assessed as protection against virus-induced cytopathogenicity after 3 to 4 days by MTT assay; format: functional, cell-based; settings: Bovine viral diarrhea virus isolates and strains, ATCC VR-534, MDBK
# In short: (§1)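 Cells seeded in 96-well plates (BHK 5x10^4, MDBK 3x10^4 cells/well), grown overnight to confluence, infected at m.o.i. 0.01 (BHK for Reo-1, MDBK for BVDV); serial compound dilutions in maintenance medium with 0.5% inactivated FBS added after 1 h; viability by MTT after 3–4 days at 37°C; EC50 for 50% protection by linear regression.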
# [6] = Cytotoxicity against BHK cells assessed as cell viability after 48 to 96 hrs by MTT assay; format: cell-based, Mesocricetus auratus; settings: hamster
# [7] = system: Yellow fever virus; assay: Antiviral activity against Yellow fever virus 17D infected in BHK cells assessed as protection against virus-induced cytopathogenicity after 3 to 4 days by MTT assay; format: functional, cell-based
# [8] = system: Mammalian orthoreovirus 1; assay: Antiviral activity against Reovirus type-1 ATCC VR-214 infected in BHK cells assessed as protection against virus-induced cytopathogenicity after 3 to 4 days by MTT assay; format: functional, cell-based; settings: Mammalian orthoreovirus 1, ATCC VR-214, BHK; in short: as §1
# [9] = Cytotoxicity against African green monkey Vero 76 cells assessed as cell viability after 48 to 96 hrs by crystal violet staining; format: cell-based; settings: chlorocebus sabaeus
# [10] = system: Coxsackievirus B5; assay: Antiviral activity against Human coxsackievirus B5 ATCC VR-29 infected in African green monkey Vero 76 cells assessed as reduction of virus-plaque formation after 3 days by crystal violet staining; format: functional, organism-based; settings: Enterovirus B, ATCC VR-29, Vero, 72 h
# In short: (§2)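 Plaque reduction: Vero-76 at 2x10^5 cells/well grown to confluent monolayers, infected 2 h at 50–100 PFU/well; after removing unadsorbed virus, overlay of D-MEM, 1% inactivated FBS, 0.75% methylcellulose with or without serial compound dilutions; 3 days at 37°C, fixed and stained with crystal violet in 50% ethanol, plaques counted; EC50 by linear regression.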
# [11] = system: Poliovirus 1; assay: Antiviral activity against Poliovirus type 1 ATCC VR-1562 infected in African green monkey Vero 76 cells assessed as reduction of virus-plaque formation after 2 days by crystal violet staining; format: functional, organism-based; settings: Enterovirus C, ATCC VR-1562, Vero, 48 h
# [12] = system: Vaccinia virus; assay: Antiviral activity against Human Vaccinia virus ATCC VR-1549 infected in African green monkey Vero 76 cells assessed as reduction of virus-plaque formation after 3 days by crystal violet staining; format: functional, organism-based; settings: Orthopoxvirus vaccinia, ATCC VR-1549, Vero, 72 h
# [13] = system: Human alphaherpesvirus 1; assay: Antiviral activity against Human herpesvirus 1 KOS ATCC VR-1493 infected in African green monkey Vero 76 cells assessed as reduction of virus-plaque formation after 3 days by crystal violet staining; format: functional, organism-based; settings: Human alphaherpesvirus 1, KOS ATCC VR1493, Vero, 72 h; in short: as §2
# [14] = system: Escherichia coli; assay: Antimicrobial activity against Escherichia coli ATCC 10538 after 18 hrs by twofold serial microdilution method; format: functional, organism-based
# [15] = system: Escherichia coli; assay: Antimicrobial activity against Escherichia coli ATCC 25922 after 18 hrs by twofold serial microdilution method; format: functional, organism-based
# [16] = system: Escherichia coli; assay: Antimicrobial activity against Escherichia coli NCTC 8196 after 18 hrs by twofold serial microdilution method; format: functional, organism-based
# [17] = system: Pseudomonas aeruginosa; assay: Antimicrobial activity against Pseudomonas aeruginosa ATCC 15442 after 18 hrs by twofold serial microdilution method; format: functional, organism-based
# [18] = system: Pseudomonas aeruginosa; assay: Antimicrobial activity against Pseudomonas aeruginosa NCTC 6749 after 18 hrs by twofold serial microdilution method; format: functional, organism-based
# [19] = system: Pseudomonas aeruginosa; assay: Antimicrobial activity against Pseudomonas aeruginosa ATCC 27863 after 18 hrs by twofold serial microdilution method; format: functional, organism-based
# [20] = system: Bordetella bronchiseptica; assay: Antimicrobial activity against Bordetella bronchiseptica ATCC 4617 after 18 hrs by twofold serial microdilution method; format: functional, organism-based
# [21] = system: Candida albicans; assay: Antimicrobial activity against Candida albicans ATCC 10231 after 24 hrs by twofold serial microdilution method; format: functional, organism-based
# [22] = system: Candida albicans; assay: Antimicrobial activity against Candida albicans ATCC 90028 after 24 hrs by twofold serial microdilution method; format: functional, organism-based
# [23] = system: Candida parapsilosis; assay: Antimicrobial activity against Candida parapsilosis ATCC 22019 after 24 hrs by twofold serial microdilution method; format: functional, organism-based
Structure (SMILES),CC50 [1] [µM],EC50 [2] [µM],EC50 [3] [µM],CC50 [4] [µM],EC50 [5] [µM],CC50 [6] [µM],EC50 [7] [µM],EC50 [8] [µM],CC50 [9] [µM],EC50 [10] [µM],EC50 [11] [µM],EC50 [12] [µM],EC50 [13] [µM],Activity [14],Activity [15],Activity [16],Activity [17],Activity [18],Activity [19],Activity [20],also measured
CCCC[C@H]1CC[C@H](c2ccc(NC(=S)Nc3cccc(C(F)(F)F)c3)cc2)CC1,22,> 17,> 22,10,> 10,9.5,> 9.5,> 9.5,17,> 17,> 17,> 17,> 17,inactive,inactive,inactive,inactive,inactive,inactive,inactive,Activity [21]: inactive; Activity [22]: inactive; Activity [23]: inactive
CC[C@H]1CC[C@H](c2ccc(NC(=S)Nc3cccc(C(F)(F)F)c3)cc2)CC1,39,> 10,> 39,9,> 9,10,> 10,> 10,10,> 10,> 10,> 10,> 10,inactive,inactive,inactive,inactive,inactive,inactive,inactive,Activity [21]: inactive; Activity [22]: inactive; Activity [23]: inactive
CC(=O)NC(=S)Nc1cccc(C(F)(F)F)c1,> 100,> 100,> 100,> 100,> 100,> 100,> 100,> 100,> 100,> 100,> 100,> 100,> 100,inactive,inactive,inactive,inactive,inactive,inactive,inactive,Activity [21]: inactive; Activity [22]: inactive; Activity [23]: inactive
